Only some compounds are listed: those with a hit (about 2.4% of all), similar ones and a draw of the others.
S1P4 antagonist – human S1P4 receptor antagonism; S1P4-expressing cells, antagonist mode, reporter read-out; O95977; hit rate 0.26% among 220,000; inhibition, % at 4.98 µM; in the data active = inhibition above about 29%;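 note: 0% = wells stimulated with agonist and 100% = vehicle wells without agonist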
Target sequence (O95977 whole entry, looked up): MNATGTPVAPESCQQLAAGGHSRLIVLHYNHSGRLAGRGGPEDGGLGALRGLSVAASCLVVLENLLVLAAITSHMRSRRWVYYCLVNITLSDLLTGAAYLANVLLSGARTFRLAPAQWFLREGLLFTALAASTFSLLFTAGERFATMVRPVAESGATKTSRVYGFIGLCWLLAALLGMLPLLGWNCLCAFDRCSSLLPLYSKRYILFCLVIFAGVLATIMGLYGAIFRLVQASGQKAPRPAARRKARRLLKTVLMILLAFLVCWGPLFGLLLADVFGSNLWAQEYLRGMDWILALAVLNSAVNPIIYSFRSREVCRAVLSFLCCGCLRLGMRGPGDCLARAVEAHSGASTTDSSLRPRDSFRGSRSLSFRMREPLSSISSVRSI
NPY-Y1 antag – NPY-Y1 (human) receptor antagonism | inhibition, % at 3.6 µM | HEK293-CNG Y1 cells, membrane potential fluorescence; NPY at EC95, then isoproterenol | hit rate 1% among 200,000 | P25929;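 active = inhibition above the campaign mean inhibition of all tested compounds plus 3 SD, cut at about 20% in these data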;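 note: 0% = DMSO wells given NPY plus isoproterenol and 100% = isoproterenol alone without NPY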
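Benchmarks – high control isoproterenol alone, low control NPY with isoproterenol · Material – HEK293 Y1/CNG channel cell line · Times – dye 3 h, compound 60 min room temperature, stimulation 45 min · Probe or stimulus – NPY (25 nM), isoproterenol (1 µM), Ro 20-1724 (25 µM) · Evaluation – % inhibition of NPY effect · Signal – fluorescence, membrane potential probe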
NPY-Y2 antag – blocks the human neuropeptide Y Y2 receptor. NPY-Y2 expressing cells, antagonist mode. AID 793. inhibition, % at 2.7 µM. hit rate 0.99% among 140,000. P49146; in the data active = inhibition above about 17%;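 note: 0% = vehicle with agonist challenge and 100% = reference antagonist with challenge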
S1P4 agonist – activates the human S1P4 receptor; S1P4-expressing cell line, agonist reporter assay; hit rate 0.35% among 220,000; AID 1509; activation, % at 4.98 µM; in the data active = activation above about 11%;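 note: 0% = DMSO vehicle and 100% = reference agonist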
NPY2 pot ag – potentiates or activates human NPY-Y2 receptor. cells expressing NPY-Y2, potentiator/agonist read-out. activation, % at 3.6 µM. hit rate 0.45% among 220,000. AID 1359; in the data active = activation above about 27%;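 note: cells stimulated with NPY near EC25 plus isoproterenol at EC100; 0% = vehicle plus submaximal agonist and 100% = vehicle plus saturating agonist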
NPY-Y1 PAM-ag – potentiators or agonists of human neuropeptide Y receptor Y1 | activation, % at 3.6 µM | P25929 | NPY-Y1 expressing cells, potentiator/agonist activation | hit rate 0.37% among 220,000; in the data active = activation above about 33%, passing the limit was not always enough;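 note: cells stimulated with NPY at EC10 then isoproterenol at EC100; 0% = low agonist plus stimulus and 100% = saturating agonist plus stimulus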
The depositor's hits bear a star; nt = no result given.

SMILES | S1P4 antagonist | NPY-Y1 antag | NPY-Y2 antag | S1P4 agonist | NPY2 pot ag | NPY-Y1 PAM-ag
COc1ccc(OC)c(S(=O)(=O)N2CCC(C(=O)Nc3ccccc3)CC2)c1 | 0 | 0 | nt | -3 | -4 | -3
COc1ccc(C(=O)/C(=C/N(C)C)S(=O)(=O)c2ccccc2)cc1 | 1 | 0 | nt | 0 | 3 | 3
CN=c1scc(-c2ccccc2F)n1/N=C/c1ccc(O)c(O)c1O | -14 | -1 | nt | 3 | 29* | 42*
COc1ccc(-n2cc(-c3ccccc3)c3c(N4CC(C)OC(C)C4)ncnc32)cc1 (configuration not stated) | 1 | 9 | nt | -1 | 10 | -4
CCCc1ccc(C(=O)NNc2ccc(F)cc2)cc1 | -2 | nt | nt | 1 | 46* | 51*
CC(C)Cn1c(SCC(=O)N2CCCCC2)nc2ccccc2c1=O | -1 | 22* | 24* | 1 | -12 | -18
CC(=O)ON1C(C)(C)Cc2noc(N)c2C1(C)C | 18 | 3 | -2 | -1 | 55* | 56*
CCOc1ccccc1CN(Cc1ccco1)S(=O)(=O)c1ccc(-n2cnnn2)c(OC)c1 | 3 | 38* | 18* | 1 | -21 | -11
O=C(Cn1nc2n(c1=O)-c1ccccc1SC2)N/N=C/c1ccncc1 | 6 | nt | nt | 0 | 3 | -2
CCOc1ccc(NC(=O)c2ccc(NC(=O)Cc3n[nH]c(=O)c4ccccc34)cc2)cc1 | 6 | nt | nt | 0 | -2 | -5
CCCc1ccc(C(=O)NNC(=O)c2ccc(Br)cc2)cc1 | -15 | 1 | 4 | 0 | -6 | 2
Cc1nn(-c2cc(N3CCCCCC3)ccc2[N+](=O)[O-])c(=O)c2ccccc12 | -7 | -13 | 1 | 0 | 41* | 85*
COc1ccc(N2CCN(c3oc(COc4ccccc4)nc3C#N)CC2)cc1 | -9 | 39* | 27* | -1 | -12 | 1
O=S(=O)(NC1CC1)c1ccc(S(=O)(=O)N2CCC3(CC2)OCCO3)cc1 | -7 | 6 | nt | 1 | -17 | -7
COc1ccc(-c2nnc(CSc3nc4ccccc4c(=O)n3CC(C)C)o2)cc1OC | -9 | 26* | 28* | 0 | -37 | -30
CC(Sc1nnc(-c2ccc(Cl)cc2Cl)n1Cc1ccccc1)C(=O)Nc1nccs1 (configuration not stated) | -1 | 26* | 29* | -1 | -1 | 10
CCN1CCN(S(=O)(=O)c2ccc(Oc3ccccc3OC)cc2)CC1 | -3 | -3 | nt | 0 | -3 | 3
O=C(CCC1CCCCC1)NCCN1C2=NC[C@@H](Cc3ccccc3)N2C[C@H]1Cc1ccc(O)cc1 | -8 | 13 | nt | 1 | -42 | -6
CCCOc1ccc(/C(O)=C2/C(=O)C(=O)N(CCN(C)C)C2c2ccncc2)cc1 (configuration not stated) | -3 | 1 | 2 | 36* | 8 | 15
COc1ccc(-c2nc(C#N)c(NCc3ccc(F)cc3)o2)cc1OC | -8 | 24* | 24* | -1 | -20 | -10
O=[N+]([O-])c1c(Nc2ccccn2)cc(Cl)c2nonc12 | -1 | nt | nt | 1 | -59 | -21
COCCCNC(NC(=O)c1ccc(Br)cc1)C(Cl)(Cl)Cl (configuration not stated) | 2 | -9 | 1 | 2 | 66* | 59*
CCC(CC)C1C(C#N)=C(N)Oc2n[nH]c(-c3ccccc3)c21 (configuration not stated) | 3 | -16 | 0 | -2 | 38* | 49*
CC(C)(C)NC(=O)NCc1cccnc1 | 8 | nt | nt | -1 | -4 | 9
Cc1ccc(-c2nn(CCC(=O)NN3CCOCC3)c(=O)c3ccccc23)cc1 | 12 | nt | nt | 1 | 8 | 25
CN(C)C(=O)C1C2NC(=S)N(c3ccc(Cl)cc3)C1(C)Oc1ccc(Cl)cc12 (configuration not stated) | 2 | -9 | nt | 1 | 89* | 92*
C(=C\c1ccccc1)/CSc1nnc(-c2cnccn2)n1Cc1ccco1 | -8 | 17 | 22* | 1 | -16 | -17
CCOC(=O)c1c(NC(=O)CN2CCCCC2)sc2c1CCN(C(=O)OCC)C2 | 8 | 56* | 36* | 2 | -10 | -29
